From PubChem BioAssay
A selection: hits, their analogues and other compounds. The true share with any hit is near 9%.
M1 antagonist: antagonists of rat M1 muscarinic receptor; Muscarinic acetylcholine receptor M1 (Rattus norvegicus), P08482; actives 3.4% (n = 64,000); AID 628, 2007; B-score at 10 µM; CHO-M1 cells, Fluo-4 calcium, ACh EC80 antagonist mode; active compounds read low;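 active = calcium fluorescence response, raw or row-and-column corrected B-score, differing from the plate sample mean either way at a set confidence level, mostly lower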
Target sequence (P08482 whole entry, looked up): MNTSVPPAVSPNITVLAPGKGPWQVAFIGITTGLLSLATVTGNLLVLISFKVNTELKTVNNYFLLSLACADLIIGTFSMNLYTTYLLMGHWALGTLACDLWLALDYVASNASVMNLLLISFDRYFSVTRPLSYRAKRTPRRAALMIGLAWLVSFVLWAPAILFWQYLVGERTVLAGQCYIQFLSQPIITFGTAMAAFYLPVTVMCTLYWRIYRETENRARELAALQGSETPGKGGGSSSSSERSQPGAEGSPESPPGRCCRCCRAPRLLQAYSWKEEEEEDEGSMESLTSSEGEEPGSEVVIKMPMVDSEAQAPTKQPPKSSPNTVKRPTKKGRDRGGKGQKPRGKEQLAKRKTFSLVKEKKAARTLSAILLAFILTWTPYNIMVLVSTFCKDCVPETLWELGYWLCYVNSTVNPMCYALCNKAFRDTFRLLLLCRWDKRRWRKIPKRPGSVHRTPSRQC
M1 agonist: M1 muscarinic receptor agonists, primary screen, CHO-M1 cells, Fluo-4 calcium, agonist mode | Muscarinic acetylcholine receptor M1 | Fluo-4 calcium fluorescence; active compounds read high | B-score at 10 µM | actives 3% (n = 64,000) | AID 626, 2007;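 active = fluorescence rise, raw or as B-score row- and column-corrected plate score, outside the 99.7% band of its plate's samples, either direction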
D1 mod: D1 CRE-luciferase signal change, two-sided – cell-based, HEK293 D1, dopamine EC30, D1 allosteric modulator project, primary screen | dopamine EC30 potentiation; actives deviate in either direction | B-score at 10 µM | actives 5.9% (n = 58,000);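 active = luminescence count or its row- and column-corrected plate score outside the 99.7% band of the plate's sample wells, on either side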
mHtt clearance: clearance of mutant huntingtin inclusions, primary screen, imaging, HeLa Exon1htt(103Q)mCFP, confocal imaging. aggregate imaging; zero = plate's median compound well. inhibition, % at 1.5 µM. actives 0.42% (n = 47,000);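 active = inhibition of aggregate fluorescence above about 70%, also judged a hit by eye on the cell image, limit read from the data, passing the limit was not always enough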;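 also: cells exposed to compound for three days before fixation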
AP ELISA ortho: alternative complement pathway inhibitors, primary screen, biochemical, ELISA, human serum, orthogonally pooled compounds | LPS-coated ELISA, C3 deposition; tested in compound mixtures | inhibition, % at 5 µM | actives 0.08% (n = 62,000) | AID 1235, 2008;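 active = inhibition above 30% in each of the two pooled mixtures holding the compound, so the lower value exceeds 30%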
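Medium: diluted human serum in Mg2+-EGTA GVB++. Assay system: human serum complement alternative pathway, C3 deposition onto LPS. Also added: Plate-bound LPS. Technique: Anti-C3 ELISA, OD 450 nm. Measure: percent inhibition. Incubation: 1 h at 37 °C. Dosing: 5 µM each compound, pools of ten, 50 µM per pool.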
M1 antag confirm: rat M1 muscarinic receptor antagonists, confirmation, CHO cells, Fluo-4 calcium, duplicate | shares compounds with M1 antagonist | ACh EC80 antagonism; active compounds read low | calcium response (max-min fluorescence) at 10 µM | actives 43% (n = 1,700) | AID 677, 2007;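 active = calcium response below the same-plate mean of wells given acetylcholine alone at its 80%-effect dose, minus 3 SD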
mGluR4 antag: human mGluR4 response to M1 antagonist hits, M1 allosteric modulator project, cell-based, antagonist mode, secondary assay 1; shares compounds with M1 antagonist; CHO-mGluR4 calcium flux, Fluo-4 fluorescence, glutamate EC80; active compounds read low; fluorescence response (max-min) at 10 µM; actives 0.9% (n = 1,700); AID 678, 2007;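 active = fluorescence response below the plate's average for near-maximal glutamate wells, less 3 SD of those wells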;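 also: raw unnormalized fluorescence span taken in the window right after glutamate addition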
Large screens that a line does not name were inactive (follow-up assays come after a bar, where shown).

C=CCOc1c(Br)cc(CNn2nnnc2N)cc1OC	none
Cn1c(C(=O)Nc2ccc3c(c2)OCO3)cc2c(=O)n(C)c3ccccc3c21	none (no result: mHtt clearance)
COC(=O)C1C(=O)c2c([nH]c(C(=O)OCCOC(C)C)c2C)CC1C (centres undefined)	M1 antagonist -2.91 (no result: mHtt clearance) | M1 antag confirm inactive | mGluR4 antag inactive
C/C(N)=C(/C#N)C(=O)CSc1nnc(COc2cc(C)ccc2C)o1	none (no result: M1 antagonist, M1 agonist, D1 mod, AP ELISA ortho)
Cc1cc(C(=O)N2CCN(C(c3ccccc3)c3ccccc3)CC2)on1	M1 antagonist -1.35 (no result: D1 mod, mHtt clearance) | M1 antag confirm 361 | mGluR4 antag inactive
COc1cccc2cc(C(=O)N3CCN(C45CC6CC(CC(C6)C4)C5)CC3)c(=O)oc12	M1 antagonist -1.76 | M1 antag confirm 412 | mGluR4 antag inactive
CC(C)Oc1ccc(C(=O)Nc2ccc(N3CCCC3)cc2)cc1	M1 antagonist -2.14 | M1 antag confirm 405 | mGluR4 antag inactive
O=C(NC1CCCCC1)C(c1ccccc1)N1CCCC1 (centres undefined)	M1 antagonist -13.2 (no result: mHtt clearance) | M1 antag confirm 121 | mGluR4 antag inactive
COc1ccc(C/C(O)=C(\C#N)c2nc3ccccc3s2)cc1	none
COc1ccc2cc(CN(CCO)C(=O)c3ccccc3F)c(=O)[nH]c2c1	M1 antagonist -2.73 (no result: mHtt clearance) | M1 antag confirm inactive | mGluR4 antag inactive
COc1ccc2c(CC#N)c[nH]c2c1	none (no result: mHtt clearance)
O=C(NCc1ccccn1)C1CC(c2ccc(Cl)c(Cl)c2)=NO1 (centres undefined)	none (no result: M1 antagonist, M1 agonist, D1 mod, AP ELISA ortho)
Cc1cc(C)n(CCOc2ccc(Cl)cc2Cl)n1	none (no result: mHtt clearance, AP ELISA ortho)
Cc1ccc(C(C(=O)NC2CCCCC2)N2CCCC2)cc1 (centres undefined)	M1 antagonist -3.82 (no result: mHtt clearance) | M1 antag confirm 461 | mGluR4 antag inactive
CC(C)NC(=O)CCNC(=O)c1ccc(F)cc1	none (no result: mHtt clearance)
N#CCCN1CCN(S(=O)(=O)c2ccc(S(=O)(=O)NCc3ccccc3)cc2)CC1	M1 antagonist -3.45 (no result: mHtt clearance) | M1 antag confirm inactive | mGluR4 antag inactive
Cc1ccc(C(C(=O)NC2CCCC2)N2CCCCC2)cc1 (centres undefined)	M1 antagonist -3.45 (no result: mHtt clearance) | M1 antag confirm 468 | mGluR4 antag inactive
O=C(Cc1ccc(Cl)cc1)Nc1cccc(-c2nnc(-c3ccco3)o2)c1	none (no result: D1 mod)
CCN1CCN(Cc2c(OC)ccc3ccccc23)CC1	M1 antagonist -3.01, D1 mod -3.59 | M1 antag confirm inactive | mGluR4 antag inactive
O=C(CSc1nnnn1-c1ccc2c(c1)OCO2)NCc1ccccc1	none
CCCCN(C)C(=O)C1CCN(C/C(C)=C/c2ccccc2)CC1	M1 antagonist -4.01 (no result: mHtt clearance) | M1 antag confirm 520 | mGluR4 antag inactive
Clc1ccccc1Cn1nnc2c(Nc3ccccc3)ncnc21	none (no result: mHtt clearance)
N#CCSC1=Nc2ccccc2C2=NC(CCC(=O)N3CCN(c4ccccc4)CC3)C(=O)N12 (centres undefined)	none
CCc1nc(Nc2ccncc2)c2oc3ccccc3c2n1	M1 antagonist -2.4 | M1 antag confirm 441 | mGluR4 antag inactive
COC(=O)c1ccc2[nH]c(C)cc(=O)c2c1	M1 antagonist -6.47 | M1 antag confirm 210 | mGluR4 antag inactive
CC(C)Sc1nc(SCC(=O)NCc2ccco2)c2c3c(sc2n1)COC(C)(C)C3	M1 antagonist -1.92 (no result: D1 mod, mHtt clearance) | M1 antag confirm inactive | mGluR4 antag inactive
CCOC(=O)CC1C(=O)NCCN1C(=O)Nc1ccccc1 (centres undefined)	M1 antagonist -2.16 | M1 antag confirm inactive | mGluR4 antag inactive
CCOC(=O)N1CCN(c2c(NCC3CCN(Cc4cccc(C)c4)CC3)c(=O)c2=O)CC1	none (no result: mHtt clearance)
COC(=O)C(C(=O)OC)C(C(C)C)C(C(=O)OC)C(=O)OC	none
